Laboratory results reported in ChEMBL document CHEMBL3779787, “Amorfrutin C Induces Apoptosis and Inhibits Proliferation in Colon Cancer Cells through Targeting Mitochondria” (J Nat Prod, 2016).
The source made the active and inactive calls. The rule behind the calls is not given here.

Assays:
MCF7 [1] = assay: Antiproliferative activity against human MCF7 cells assessed as cellular DNA content after 96 hrs by CyQUANT NF fluorescence assay; assay type: functional, cell-based; settings: MCF7, 96 h
Outline: (§1)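 Cells seeded at 750 (HT-29), 250 (PC-3) or 900 (T84, MCF7) cells/well, treated next day with concentration series for 72 h (HT-29, PC-3) or 96 h (T84, MCF7). Relative cell number from cellular DNA content by fluorescent DNA-binding dye. Variable-slope fit; efficiency = maximal inhibition (100% − Bottom) vs untreated; IC50 relative to the compound's own maximal efficiency.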

[2] = Antiproliferative activity against human PC3 cells assessed as cellular DNA content after 72 hrs by CyQUANT NF fluorescence assay relative to control; assay type: functional, PC-3; outline: as §1
T84 [3] = assay: Antiproliferative activity against human T84 cells assessed as cellular DNA content after 96 hrs by CyQUANT NF fluorescence assay relative to control; assay type: functional; outline: as §1
[4] = Antiproliferative activity against human PC3 cells assessed as cellular DNA content after 72 hrs by CyQUANT NF fluorescence assay; assay type: functional, cell-based; settings: PC-3, 72 h; outline: as §1
HT-29 [5] = assay: Antiproliferative activity against human HT-29 cells assessed as cellular DNA content after 72 hrs by CyQUANT NF fluorescence assay relative to control; assay type: functional; outline: as §1
MCF7 [6] = assay: Antiproliferative activity against human MCF7 cells assessed as cellular DNA content after 96 hrs by CyQUANT NF fluorescence assay relative to control; assay type: functional; outline: as §1
HT-29 [7] = assay: Antiproliferative activity against human HT-29 cells assessed as cellular DNA content after 72 hrs by CyQUANT NF fluorescence assay; assay type: functional, cell-based; settings: HT-29, 72 h; outline: as §1
T84 [8] = assay: Antiproliferative activity against human T84 cells assessed as cellular DNA content after 96 hrs by CyQUANT NF fluorescence assay; assay type: functional, cell-based; settings: T84, 96 h; outline: as §1
HT-29 [9] = assay: Increase in mitochondrial oxygen consumption in human HT-29 cells measured for 20 to 60 mins by time-resolved fluorescence assay; assay type: functional, cell-based
Outline: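 Oxygen-sensitive MitoXpress-Xtra probe in phenol red-free DMEM/F-12 on HT-29 seeded 80 000/well the day before; 10 min at 37 °C, compounds added, wells sealed with mineral oil. Time-resolved fluorescence at 37 °C, 90 s intervals for 150 min, background subtracted. Lifetime slope from 20 to 60 min taken relative to untreated cells; means ± SEM, n = 8.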

HT-29 [10] = assay: Increase in extracellular acidification rate in human HT-29 cells measured for 20 to 150 mins by time-resolved fluorescence assay relative to control; assay type: functional
HT-29 [11] = assay: Induction of apoptosis in human HT-29 cells assessed as mitochondrial membrane depolarization after 5 mins by JC-1 dye-based fluorescence assay; assay type: functional, cell-based
Outline: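 HT-29 (40 000 cells/well) treated with concentration series for 5 min at 37 °C, then JC-1 added for a further 10 min and washed. Red (560/590 nm) to green (485/520 nm) fluorescence ratio taken as ΔΨm; variable-slope fit for IC50; means ± SD, n = 4.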

HT-29 [12] = assay: Induction of apoptosis in human HT-29 cells after 24 hrs by annexin V-FLUOS/propidium iodide staining-based flow cytometry; assay type: functional, cell-based

CCc1c2c(nc3ccc(OC(=O)N4CCC(N5CCCCC5)CC4)cc13)-c1cc3c(c(=O)n1C2)COC(=O)[C@]3(O)CC [IRINOTECAN]
IC50 (MCF7 [1]): 900 nM
Efficacy [2]: 76%
Efficacy (T84 [3]): 82%
IC50 [4]: 800 nM
Efficacy (HT-29 [5]): 71%
Efficacy (MCF7 [6]): 82%
IC50 (HT-29 [7]): 1900 nM
IC50 (T84 [8]): 1200 nM

COc1cc([C@@H]2c3cc4c(cc3[C@@H](O[C@@H]3O[C@@H]5CO[C@@H](C)O[C@H]5[C@H](O)[C@H]3O)[C@H]3COC(=O)[C@H]23)OCO4)cc(OC)c1O [ETOPOSIDE]
IC50 (MCF7 [1]): 800 nM
Efficacy [2]: 84%
Efficacy (T84 [3]): 90%
IC50 [4]: 1100 nM
Efficacy (HT-29 [5]): 97%
Efficacy (MCF7 [6]): 78%
IC50 (HT-29 [7]): 2200 nM
IC50 (T84 [8]): 3000 nM

CCCCCCC1C(=O)O[C@H](C)[C@H](NC(=O)c2cccc(NC=O)c2O)C(=O)O[C@@H](C)[C@@H]1OC(=O)CC(C)C (stereo not given in full)
Activity (HT-29 [9]): Active
fold change (FC) (HT-29 [10]): 7

COc1cc(CCc2ccccc2)c(C(=O)O)c(O)c1C/C=C(\C)CCC=C(C)C
IC50 (MCF7 [1]): 33000 nM
Efficacy [2]: 95%
Efficacy (T84 [3]): 99%
IC50 [4]: 32000 nM
Efficacy (HT-29 [5]): 98%
Efficacy (MCF7 [6]): 94%
IC50 (HT-29 [7]): 20000 nM
IC50 (T84 [8]): 13000 nM

COc1c(CC=C(C)C)c(CCc2ccccc2)c(C(=O)O)c(OC)c1CC=C(C)C
Activity (HT-29 [11]): Active
Activity (HT-29 [12]): Active

COC(=O)c1c(O)c(CC=C(C)C)c(OC)c(CC=C(C)C)c1CCc1ccccc1
Activity (HT-29 [11]): Active
Activity (HT-29 [12]): Active

N#CC(C#N)=NNc1cccc(Cl)c1 [CARBONYL CYANIDE M-CHLOROPHENYLHYDRAZONE]
Activity (HT-29 [9]): Active
fold change (FC) (HT-29 [10]): 3

O=c1[nH]cc(F)c(=O)[nH]1 [FLUOROURACIL]
IC50 (MCF7 [1]): 900 nM
Efficacy [2]: 80%
Efficacy (T84 [3]): 76%
IC50 [4]: 4900 nM
Efficacy (HT-29 [5]): 68%
Efficacy (MCF7 [6]): 80%
IC50 (HT-29 [7]): 5300 nM
IC50 (T84 [8]): 6200 nM
